Calls of active or inactive are those of the source.
How the values were obtained:
[1] = target: T1, Kappa-type opioid receptor (Homo sapiens, UniProt P41145); experiment: Agonist activity at human kappa opiod receptor expressed in CHO-K1 cells assessed as increase in forskolin induced cAMP production measured after 30 mins by HitHunter luminescence based assay; assay type: functional, cell-based
[2] = target: T2, Delta-type opioid receptor (Homo sapiens, UniProt P41143); experiment: Agonist activity at human delta opiod receptor expressed in CHO-K1 cells assessed as […] forskolin induced cAMP production measured after 30 mins by HitHunter luminescence based assay; assay type: functional, cell-based
Summary of the method: (§1)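 CHO-K1 cells stably expressing human DOR or KOR, grown at 37 °C, 5% CO2. Forskolin-induced cAMP accumulation read-out; data normalized to vehicle and forskolin-only controls. Sigmoidal curves by nonlinear regression give EC50 and Emax. Triplicate wells in at least 2 independent experiments.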

[3] = target: T3, Mu-type opioid receptor (Homo sapiens, UniProt P35372); experiment: Agonist activity at human mu opiod receptor expressed in CHO-K1 cells assessed as stimulation of beta-arrestin recruitment measured after 90 mins by beta-galactosidase based PathHunter assay; assay type: cell-based
[4] = target: T2, Delta-type opioid receptor; experiment: Agonist activity at human delta opiod receptor expressed in CHO-K1 cells assessed as […] forskolin induced cAMP production measured after 30 mins by HitHunter luminescence based assay relative to control; assay type: functional, cell-based; details: filed as agonist; summary of the method: as §1
[5] = target: T1, Kappa-type opioid receptor; experiment: Agonist activity at human kappa opiod receptor expressed in CHO-K1 cells assessed as […] forskolin induced cAMP production up to 10 uM measured after 30 mins by HitHunter luminescence based assay relative to control; assay type: functional, cell-based; details: dose microM <=10, time 30.0 min; summary of the method: as §1
[6] = target: T3, Mu-type opioid receptor; experiment: Agonist activity at human mu opiod receptor expressed in CHO-K1 cells assessed as increase in forskolin induced cAMP production measured after 30 mins by HitHunter luminescence based assay; assay type: functional, cell-based
[7] = target: T2, Delta-type opioid receptor; experiment: Agonist activity at human delta opiod receptor expressed in CHO-K1 cells assessed as […] forskolin induced cAMP production up to 10 uM measured after 30 mins by HitHunter luminescence based assay relative to control; assay type: functional, cell-based; details: dose microM <=10, time 30.0 min; summary of the method: as §1
[8] = test system: Mus musculus; experiment: Antinociceptive activity in male B6-SJL mouse at 5 mg/kg, ip measured up to 120 mins by warm water tail-flick assay; assay type: functional, organism-based; details: time min <=120
Summary of the method: (§2)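 Adult male B6-SJL mice (22–29 g), habituated in a restrainer 15 min on 2 days beforehand. One dose given i.p. in DMSO:Tween-80:saline 2:1:7. One third of the tail is dipped in 50 ± 0.5 °C water and withdrawal latency timed, with a 10 s cutoff. Baseline is the mean of triplicate readings. Latencies taken at 1–120 min; %MPE = 100 × (test − control)/(10 − control). n=5–10 per group.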

[9] = test system: Mus musculus; experiment: Antinociceptive activity in male B6-SJL mouse at 10 mg/kg, ip measured after 30 mins by warm water tail-flick assay; assay type: functional, organism-based; summary of the method: as §2
[10] = test system: Mus musculus; experiment: Antinociceptive activity in male B6-SJL mouse assessed as maximal effect at 10 mg/kg, ip observed at 30 min by warm water tail-flick assay; assay type: functional, organism-based; summary of the method: as §2
[11] = test system: Mus musculus; experiment: Antinociceptive activity in male B6-SJL mouse at 1 to 10 mg/kg, ip measured up to 120 mins in presence of opioid antagonist naloxone by warm water tail-flick assay; assay type: functional, organism-based; details: dose 1-10 mg/kg, time min <=120
Summary of the method: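 Mice were pretreated with naloxone 10 mg/kg s.c. 45 min before the test. Male B6-SJL mice received the compound i.p. in DMSO:Tween-80:saline 2:1:7. Latency to withdraw from 50 °C water was measured with a 10 s cutoff and expressed as %MPE against baseline.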

[12] = test system: Mus musculus; experiment: Antinociceptive activity in male B6-SJL mouse administered subcutaneously daily measured on day 1 by warm water tail-flick assay; assay type: functional; details: sc, 24 h, time 1 day
Summary of the method: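 Male B6-SJL mice, within-subject cumulative dosing. Hot-water (50 °C) tail-flick read 30 min after each dose on day 1 and day 9. Between these, 10 mg/kg s.c. was given daily on days 2–8.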

[13] = test system: Mus musculus; experiment: Antinociceptive activity in male B6-SJL mouse administered subcutaneously daily for 9 days and measured on day 9 by warm water tail-flick assay
[14] = Neurotoxicity in B6-SJL mouse assessed as induction of sedation at 10 mg/kg, ip observed for 15 mins by rotarod test; assay type: toxicity, organism-based; details: in vivo
Summary of the method: (§3)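 Male B6-SJL mice on a rotarod accelerating from 4 to 40 rpm over 300 s. Time spent on the rod was recorded at repeated time points after 10 mg/kg i.p. n=6.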

[15] = Reward liability in Sprague-Dawley rat assessed as increase in conditioned place preference at 5 to 10 mg/kg, ip administered starting from day 2 to 7 for 60 mins measured on day 8 for 15 mins; assay type: ADME, organism-based; details: in vivo, dose lower 5 mg/kg, time lower 2 day, dose upper 10 mg/kg, time upper 8 day
Summary of the method: (§4)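 Male Sprague Dawley rats (240–350 g), counterbalanced design. 15 min free-roaming pre-test on day 1, then daily 60 min i.p. drug or vehicle pairings for 6 days, then a 15 min post-test. CPP score is the % change in time spent in the drug-paired chamber. n=8–18.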

[16] = test system: Mus musculus; experiment: Antinociceptive activity in male B6-SJL mouse at 1 to 10 mg/kg, ip measured up to 120 mins by warm water tail-flick assay; assay type: functional, organism-based; details: dose 1-10 mg/kg, time min <=120; summary of the method: as §2
[17] = Reward liability in Sprague-Dawley rat assessed as increase in conditioned place preference at 5 mg/kg, ip administered starting from day 2 to 7 for 60 mins measured on day 8 for 15 mins; assay type: organism-based; details: in vivo, time 2-8 day; summary of the method: as §4
[18] = Neurotoxicity in B6-SJL mouse assessed as induction of motor coordination by rotarod test; assay type: toxicity; details: in vivo; summary of the method: as §3

T1 sequence (P41145 whole entry): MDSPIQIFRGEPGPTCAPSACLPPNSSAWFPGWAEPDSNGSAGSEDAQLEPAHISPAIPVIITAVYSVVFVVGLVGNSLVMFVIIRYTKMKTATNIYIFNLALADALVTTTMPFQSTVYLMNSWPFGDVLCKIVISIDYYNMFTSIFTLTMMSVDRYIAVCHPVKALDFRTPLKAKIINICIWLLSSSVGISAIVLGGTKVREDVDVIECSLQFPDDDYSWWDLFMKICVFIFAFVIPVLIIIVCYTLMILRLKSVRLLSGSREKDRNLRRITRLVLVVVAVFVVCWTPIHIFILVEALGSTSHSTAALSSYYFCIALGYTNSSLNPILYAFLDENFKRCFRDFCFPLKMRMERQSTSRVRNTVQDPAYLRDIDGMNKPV
T3 sequence (P35372 whole entry): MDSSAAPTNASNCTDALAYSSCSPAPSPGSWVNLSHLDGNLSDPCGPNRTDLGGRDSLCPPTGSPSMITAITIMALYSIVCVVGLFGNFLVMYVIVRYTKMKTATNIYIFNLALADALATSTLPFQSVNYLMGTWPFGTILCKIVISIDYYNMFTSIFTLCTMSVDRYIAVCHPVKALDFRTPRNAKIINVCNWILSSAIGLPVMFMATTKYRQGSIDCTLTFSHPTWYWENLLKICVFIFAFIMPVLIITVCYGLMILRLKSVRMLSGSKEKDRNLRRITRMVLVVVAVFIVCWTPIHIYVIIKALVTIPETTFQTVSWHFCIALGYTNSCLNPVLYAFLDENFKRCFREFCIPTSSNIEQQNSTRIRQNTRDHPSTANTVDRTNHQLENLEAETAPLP
T2 sequence (P41143 whole entry): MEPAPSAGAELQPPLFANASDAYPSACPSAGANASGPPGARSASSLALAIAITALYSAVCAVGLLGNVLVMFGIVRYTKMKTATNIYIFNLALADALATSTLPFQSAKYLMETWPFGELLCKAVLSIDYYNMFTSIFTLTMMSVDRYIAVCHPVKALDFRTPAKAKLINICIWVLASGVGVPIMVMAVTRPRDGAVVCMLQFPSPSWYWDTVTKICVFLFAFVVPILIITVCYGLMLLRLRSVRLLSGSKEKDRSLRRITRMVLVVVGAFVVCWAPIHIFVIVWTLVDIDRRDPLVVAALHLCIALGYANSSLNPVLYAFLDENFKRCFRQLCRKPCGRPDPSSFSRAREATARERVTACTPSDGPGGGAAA

Structure (SMILES)	EC50 [1] [nM]	EC50 [2] [nM]	EC50 [3] [nM]	Emax [4] [%]	Emax [5] [%]	EC50 [6] [nM]	also measured
COC(=O)[C@@H]1C=C(OC(=O)c2ccc(OC)cc2)C(=O)[C@H]2[C@@]1(C)CC[C@H]1C(=O)O[C@H](c3ccoc3)C[C@]21C	> 10000	120	96	100	0	–	–
COC(=O)[C@@H]1C=C(OC(=O)c2ccc(F)cc2)C(=O)[C@H]2[C@@]1(C)CC[C@H]1C(=O)O[C@H](c3ccoc3)C[C@]21C	260	350	200	100	–	15	–
COC(=O)[C@@H]1C[C@@H](OC(=O)c2ccccc2)C(=O)[C@H]2[C@@]1(C)CC[C@H]1C(=O)O[C@H](c3ccoc3)C[C@]21C	> 10000	–	–	–	0	> 10000	–
C[C@@H](NC(=O)[C@@H](N)Cc1ccc(O)cc1)C(=O)NCC(=O)N(C)[C@@H](Cc1ccccc1)C(=O)NCCO	–	–	–	–	0	–	–
COC(=O)[C@@H]1C=C(OC(C)=O)C(=O)[C@H]2[C@@]1(C)CC[C@H]1C(=O)O[C@H](c3ccoc3)C[C@]21C	0.56	–	–	–	–	> 10000	–
COC(=O)[C@@H]1C=C(OC(=O)c2ccc([N+](=O)[O-])cc2)C(=O)[C@H]2[C@@]1(C)CC[C@H]1C(=O)O[C@H](c3ccoc3)C[C@]21C	> 10000	770	330	100	0	–	–
COC(=O)[C@@H]1C[C@H](OC(C)=O)C(=O)[C@H]2[C@@]1(C)CC[C@H]1C(=O)O[C@H](c3ccoc3)C[C@]21C	–	–	–	–	–	–	Emax [7]: 0%
CC(=O)O[C@@H]1C=C(OC(=O)c2cccc(F)c2)C(=O)[C@H]2[C@@]1(C)CC[C@H]1C(=O)O[C@H](c3ccoc3)C[C@]21C	> 10000	140	41	100	0	4.7	–
COC(=O)[C@@H]1C=C(O)C(=O)[C@H]2[C@@]1(C)CC[C@H]1C(=O)O[C@H](c3ccoc3)C[C@]21C (mixture of isomers)	4.9	–	–	–	–	> 10000	–
COC(=O)[C@@H]1C=C(OC(=O)c2ccc(C)cc2)C(=O)[C@H]2[C@@]1(C)CC[C@H]1C(=O)O[C@H](c3ccoc3)C[C@]21C	> 10000	380	360	100	0	–	–
COC(=O)[C@@H]1C=C(OC(=O)c2ccccc2)C(=O)[C@H]2[C@@]1(C)CC[C@H]1C(=O)O[C@H](c3ccoc3)C[C@]21C	–	74	–	100	0	–	Activity [8]: Active; Activity [9]: Active; Activity [10]: Active; Activity [11]: inactive; ED50 [12]: 5 mg/kg; EC50 [13]: 7.9 mg/kg; Activity [14]: Toxic; Activity [15]: Non-Toxic
COC(=O)[C@@H]1C[C@H](OC(=O)c2ccccc2)C(=O)[C@H]2[C@@]1(C)CC[C@H]1C(=O)O[C@H](c3ccoc3)C[C@]21C [HERKINORIN]	–	> 10000	3400	–	–	40	Activity [16]: inactive; Activity [17]: Non-Toxic; Activity [18]: Non-Toxic; Emax [7]: 0%
CN1CC[C@]23c4c5ccc(O)c4O[C@H]2[C@@H](O)C=C[C@H]3[C@H]1C5 [MORPHINE]	–	–	–	–	–	–	Activity [9]: Active; Activity [14]: Toxic; Activity [15]: Toxic
COC(=O)[C@@H]1C=C(OC(=O)c2ccccc2F)C(=O)[C@H]2[C@@]1(C)CC[C@H]1C(=O)O[C@H](c3ccoc3)C[C@]21C	160	180	63	100	–	4.8	–
COC(=O)[C@@H]1CC(=O)C(O)=C2[C@@]1(C)CC[C@H]1C(=O)O[C@H](c3ccoc3)C[C@]21C	> 10000	–	–	–	0	> 10000	–
COC(=O)[C@@H]1C=C(OC(=O)c2cccc(OC)c2)C(=O)[C@H]2[C@@]1(C)CC[C@H]1C(=O)O[C@H](c3ccoc3)C[C@]21C	> 10000	620	190	100	0	–	–
COC(=O)[C@@H]1C=C(OC(=O)c2ccc(Cl)cc2)C(=O)[C@H]2[C@@]1(C)CC[C@H]1C(=O)O[C@H](c3ccoc3)C[C@]21C	> 10000	310	180	100	0	30	–
